# Measured values from ChEMBL document CHEMBL1144441, “Identification of a novel cardenolide (2''-oxovoruscharin) from Calotropis procera and the hemisynthesis of novel derivatives displaying potent in vitro antitumor activities and high in vivo tolerance: structure-activity relationship analyses” (J Med Chem, 2005).
# Assays:
# PC-3 = assay: In vitro cytotoxic activity against human PC-3 cancer cell lines after 3 days of culture; format: functional
# In short: (§1)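 MTT overall-growth panel across 57 human cancer lines. Cells were plated for 24 h at 10 000–40 000 cells/mL, depending on cell type. Drugs were given at nine concentrations, 10^-9 to 10^-5 M in semilog steps, for 3 days. Absorbance was read at 570 nm with a 630 nm reference, in sextuplicate. Surviving cells are expressed as % of untreated control (100%).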
# [1] = In vitro cytotoxic activity against human C32 cancer cell lines after 3 days of culture; format: functional; in short: as §1
# Hs-578T = assay: In vitro cytotoxic activity against human Hs 578.T cancer cell lines after 3 days of culture; format: functional; in short: as §1
# [2] = In vitro cytotoxic activity against human SCC-9 cancer cell lines after 3 days of culture; format: functional; in short: as §1
# H4 = assay: In vitro cytotoxic activity against human H4 cancer cell lines after 3 days of culture; Activity expressed as log IC50; format: functional
# In short: (§2)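 Adherent human cancer cell lines seeded at 10 000 to 40 000 cells/mL (depending on cell type) and left 24 h before treatment. Nine concentrations, 10^-9 to 10^-5 M in semilog steps, for 72 h. Growth measured by MTT reduction to formazan, absorbance 570 nm (reference 630 nm). Sextuplicate wells. IC50 is the concentration giving 50% lower overall growth than control.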
# [3] = In vitro cytotoxic activity against human G361 cancer cell lines after 3 days of culture; format: functional; in short: as §1
# U-87 MG = assay: In vitro cytotoxic activity against human U87MG cancer cell lines after 3 days of culture; format: functional, U-87MG ATCC
# In short: (§3)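 Human cancer cell lines, seeded 10 000–40 000 cells/mL and plated for 24 h, then exposed 72 h to nine drug concentrations from 10^-9 to 10^-5 M in semilog steps. Overall growth read by MTT reduction to formazan, absorbance at 570 nm (reference 630 nm). Sextuplicate wells; IC50 is the concentration reducing overall growth by 50% versus untreated control.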
# ZR-75-1 = assay: In vitro cytotoxic activity against human ZR-75-1 cancer cell lines after 3 days of culture; format: functional; in short: as §3
# 786-0 = assay: In vitro cytotoxic activity against human 786-O cancer cell lines after 3 days of culture; format: functional; in short: as §1
# SK-MEL-28 = assay: In vitro cytotoxic activity against human SKMEL-28 cancer cell lines after 3 days of culture; format: functional; in short: as §3
# BXPC-3 = assay: In vitro cytotoxic activity against human BxPC-3 cancer cell lines after 3 days of culture; format: functional; in short: as §1
# [4] = In vitro cytotoxic activity against human MCF7HTB-22 cancer cell lines after 3 days of culture; format: functional; in short: as §1
# [5] = In vitro cytotoxic activity against human […] cancer cell lines after 3 days of culture; format: functional; in short: as §1
# BT-20 = assay: In vitro cytotoxic activity against human BT-20 cancer cell lines after 3 days of culture; format: functional; in short: as §1
# A204 = assay: In vitro cytotoxic activity against human A204 cancer cell lines after 3 days of culture; format: functional; in short: as §1
# HT-1080 = assay: In vitro cytotoxic activity against human HT1080 cancer cell lines after 3 days of culture; format: functional; in short: as §1
# HCT-15 = assay: In vitro cytotoxic activity against human HCT-15 cancer cell lines after 3 days of culture; format: functional; in short: as §1
# U373 MG = assay: In vitro cytotoxic activity against human U-373MG cancer cell lines after 3 days of culture; format: functional, U-373MG ATCC; in short: as §3
# Malme-3M = assay: In vitro cytotoxic activity against human MALME-3M cancer cell lines after 3 days of culture; format: functional; in short: as §1
# ACHN = assay: In vitro cytotoxic activity against human ACHN cancer cell lines after 3 days of culture; format: functional; in short: as §1
# MDA-MB-231 = assay: In vitro cytotoxic activity against human MDA-MB-231 cancer cell lines after 3 days of culture; format: functional; in short: as §1
# [6] = In vitro cytotoxic activity against human Su.86.86 cancer cell lines after 3 days of culture; format: functional; in short: as §3
# FaDu = assay: In vitro cytotoxic activity against human FaDu cancer cell lines after 3 days of culture; format: functional; in short: as §1
# HT1197 = assay: In vitro cytotoxic activity against human HT1197 cancer cell lines after 3 days of culture; format: functional; in short: as §1
# HT-29 = assay: In vitro cytotoxic activity against human HT-29 cancer cell lines after 3 days of culture; format: functional; in short: as §1
# DU-145 = assay: In vitro cytotoxic activity against human DU145 cancer cell lines after 3 days of culture; format: functional; in short: as §1
# A-427 = assay: In vitro cytotoxic activity against human A427 cancer cell lines after 3 days of culture; format: functional; in short: as §1
# T-24 = assay: In vitro cytotoxic activity against human T24 cancer cell lines after 3 days of culture; format: functional; in short: as §3
# [7] = In vitro cytotoxic activity against human HT144 cancer cell lines after 3 days of culture; format: functional; in short: as §1
# LoVo = assay: In vitro cytotoxic activity against human LoVo cancer cell lines after 3 days of culture; format: functional; in short: as §1
# PANC-1 = assay: In vitro cytotoxic activity against human Panc-1 cancer cell lines after 3 days of culture; format: functional; in short: as §1
# [8] = In vitro cytotoxic activity against human SW1783 cancer cell lines after 3 days of culture; Activity expressed as log IC50; format: functional; in short: as §2
# [9] = In vitro cytotoxic activity against human Hs 683 cancer cell lines after 3 days of culture; Activity expressed as log IC50; format: functional; in short: as §2
# [10] = In vitro cytotoxic activity against human 769-P cancer cell lines after 3 days of culture; format: functional; in short: as §1
# T98G = assay: In vitro cytotoxic activity against human T98G cancer cell lines after 3 days of culture; format: functional; in short: as §3
# [11] = In vitro cytotoxic activity against human SK-UT-1B cancer cell lines after 3 days of culture; format: functional; in short: as §3
# [12] = In vitro cytotoxic activity against human Capan-2 cancer cell lines after 3 days of culture; format: functional; in short: as §1
# [13] = In vitro cytotoxic activity against human Hs 766.T cancer cell lines after 3 days of culture; Activity expressed as log IC50; format: functional; in short: as §2
# [14] = In vitro cytotoxic activity against human Detroit 562 cancer cell lines after 3 days of culture; format: functional; in short: as §1
# [15] = In vitro cytotoxic activity against human Hs 174.T cancer cell lines after 3 days of culture; format: functional; in short: as §1
# DLD-1 = assay: In vitro cytotoxic activity against human DLD-1 cancer cell lines after 3 days of culture; format: functional; in short: as §1
# MES-SA = assay: In vitro cytotoxic activity against human MES-SA cancer cell lines after 3 days of culture; format: functional; in short: as §1
# WiDr = assay: In vitro cytotoxic activity against human WiDr cancer cell lines after 3 days of culture; format: functional; in short: as §3
# [16] = In vitro cytotoxic activity against human SW1088 cancer cell lines after 3 days of culture; Activity expressed as log IC50; format: functional; in short: as §2
# LNCaP = assay: In vitro cytotoxic activity against human LNCaP cancer cell lines after 3 days of culture; format: functional; in short: as §1
# [17] = In vitro cytotoxic activity against human Hs 729 cancer cell lines after 3 days of culture; format: functional; in short: as §1
# CFPAC-1 = assay: In vitro cytotoxic activity against human CFPAC-1 cancer cell lines after 3 days of culture; Activity expressed as log IC50; format: functional; in short: as §2
# MIA PaCa-2 = assay: In vitro cytotoxic activity against human MiaPaca-2 cancer cell lines after 3 days of culture; format: functional; in short: as §1
# [18] = In vitro cytotoxic activity against human SW948 cancer cell lines after 3 days of culture; format: functional; in short: as §3
# CAKI-2 = assay: In vitro cytotoxic activity against human CAKI-2 cancer cell lines after 3 days of culture; format: functional; in short: as §1
# A498 = assay: In vitro cytotoxic activity against human A-498 cancer cell lines after 3 days of culture; format: functional; in short: as §1
# [19] = In vitro cytotoxic activity against human AL-12T cancer cell lines after 3 days of culture; format: functional; in short: as §1
# [20] = In vitro cytotoxic activity against human SK-LMS-1 cancer cell lines after 3 days of culture; format: functional; in short: as §1
# T47D = assay: In vitro cytotoxic activity against human T-47D cancer cell lines after 3 days of culture; format: functional; in short: as §3
# A549 = assay: In vitro cytotoxic activity against human A549 cancer cell lines after 3 days of culture; format: functional; in short: as §1
structure (smiles),measurement,setting,value
CCc1c2c(nc3ccc(O)cc13)-c1cc3c(c(=O)n1C2)COC(=O)[C@]3(O)CC [7-ETHYL-10-HYDROXYCAMPTOTHECIN],Log IC50,PC-3,-6.7
same,Log IC50,[1],-8.7
same,Log IC50,Hs-578T,-6.3
same,Log IC50,[2],-6.1
same,Log IC50,H4,-6.5
same,Log IC50,[3],-5.6
same,Log IC50,U-87 MG,-8.1
same,Log IC50,ZR-75-1,-7.4
same,Log IC50,786-0,-8.3
same,Log IC50,SK-MEL-28,-7.3
same,Log IC50,BXPC-3,-7.1
same,Log IC50,[4],-7.5
same,Log IC50,[5],-9
same,Log IC50,BT-20,-6.5
same,Log IC50,A204,-7.7
same,Log IC50,HT-1080,-7.3
same,Log IC50,HCT-15,-7.1
same,Log IC50,U373 MG,-9
same,Log IC50,Malme-3M,-5.2
same,Log IC50,ACHN,-8.3
same,Log IC50,MDA-MB-231,-5.3
same,Log IC50,[6],-6.5
same,Log IC50,FaDu,-8.9
same,Log IC50,HT1197,-5
same,Log IC50,HT-29,-7.5
same,Log IC50,DU-145,-9
same,Log IC50,A-427,-9
same,Log IC50,T-24,-8.2
same,Log IC50,[7],-7.6
same,Log IC50,LoVo,-6.4
same,Log IC50,PANC-1,-5.1
same,Log IC50,[8],-7.3
same,Log IC50,[9],-7
same,Log IC50,[10],-7.9
same,Log IC50,T98G,-7.3
same,Log IC50,[11],-9
same,Log IC50,[12],-6.3
same,Log IC50,[13],-5.6
same,Log IC50,[14],-8
same,Log IC50,[15],-6.9
same,Log IC50,DLD-1,-6.8
same,Log IC50,MES-SA,-7.1
same,Log IC50,WiDr,-6.6
same,Log IC50,[16],-5.4
same,Log IC50,LNCaP,-5.5
same,Log IC50,[17],-7.3
same,Log IC50,CFPAC-1,-8.3
same,Log IC50,MIA PaCa-2,-6.6
same,Log IC50,[18],-7.7
same,Log IC50,CAKI-2,-5.3
same,Log IC50,A498,-6.9
same,Log IC50,[19],-6.1
same,Log IC50,[20],-6.4
same,Log IC50,T47D,-7.3
same,Log IC50,A549,-7.4
